Results taken from ChEMBL document CHEMBL1671761, “Preclinical characterization of BI 201335, a C-terminal carboxylic acid inhibitor of the hepatitis C virus NS3-NS4A protease” (Antimicrob Agents Chemother, 2010).

Tests used:
Neutrophil elastase = Neutrophil elastase (Homo sapiens, UniProt P08246); experiment: Inhibition of human leukocyte elastase after 60 mins fluorescence assay
[1] = Clearance in human liver microsomes; format: ADME, Microsome; details: read-out: QH
In short: (§1)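 Male liver microsomes (Sprague-Dawley rat, beagle dog, human, rhesus monkey) at 1 mg microsomal protein in 1 ml of 0.066 M Tris pH 7.4 with 2.5 mM NADPH. Initial compound concentration was 2 μM. Incubations ran at 37°C and were started with NADPH. Samples were taken at 0, 10 and 20 min and quenched with an equal volume of 1:1 acetonitrile-methanol. Supernatants were analysed by HPLC and clearance calculated by the Obach method.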

[2] = Inhibition of HCV 2a NS3/4A protease; design: species or system Hepatitis C virus subtype 2a; details: read-out: Ki(app)
In short: (§2)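 Substrate was 5 μM anthranilyl-DDIVPAbu[C(O)-O]AMY(3-NO2)TW-OH in 50 mM Tris pH 8.0, 0.25 M citrate, 0.01% dodecylmaltoside, 1 mM TCEP, 5% DMSO. Run at 23°C for 60-70 min, stopped with MES pH 5.8, read by product fluorescence. IC50 converted to apparent Ki via IC50=Ki(1+[S]/Km). Mean ± SD, ≥3 experiments.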

Hepatitis C virus [3] = experiment: Inhibition of HCV 1b NS3/4A protease; design: species or system Hepatitis C virus subtype 1b; details: read-out: Ki(app)
In short: as §2, with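 “Full-length NS3 coexpressed with the 54-residue NS4A, 0.5 nM (2.5 nM for genotype 1a). Substrate” for “Substrate”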

[4] = Apparent permeability from basolateral to apical side in human Caco2 cells; format: ADME, cell-based; details: Caco-2, read-out: permeability
In short: (§3)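 Caco-2 monolayers were differentiated 23-25 days on Transwell inserts. After 30 min at 37°C, compound was added to the donor side (apical for A-to-B, basolateral for B-to-A). Receiver sampled at 0, 1, 2, 3 h; analysed by HPLC.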

[5] = Inhibition of HCV 4a NS3/4A protease; design: species or system Hepatitis C virus subtype 4a; details: read-out: Ki(app); in short: as §2
Huh-7 = experiment: Cytotoxicity activity against human HuH7 cells by MTT assay; format: functional
In short: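 MTT assay in proliferating Huh-7 cells exposed 72 h to serial inhibitor dilutions; formazan read at 570 nm. CC50 taken from percent inhibition.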

[6] = Binding affinity to HCV 5a NS3/4A protease; design: species or system Hepatitis C virus subtype 5a; details: read-out: Ki(app); in short: as §2
[7] = Inhibition of HCV 1a NS3/4A protease; design: species or system Hepatitis C virus subtype 1a; details: read-out: Ki(app); in short: as §2
Hepatitis C virus [8] = experiment: Antiviral activity against HCV 1a infected in Huh7 cells assessed as inhibition of viral replication after 72 hrs by RT-PCR; format: functional, organism-based, Hepacivirus hominis; details: subtype 1a, Huh-7, 72 h
In short: (§4)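 Huh-7-derived subgenomic replicon cells of genotype 1a or 1b, grown in DMEM/10% FBS with G418. Replicon RNA was quantified by TaqMan real-time RT-PCR against an in vitro-transcribed RNA standard curve and normalized to total RNA (RiboGreen).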

Cathepsin B = Cathepsin B (Homo sapiens, UniProt P07858); experiment: Inhibition of human CatB after 60 mins fluorescence assay
[9] = Inhibition of HCV 2b NS3/4A protease; design: species or system Hepatitis C virus subtype 2b; details: read-out: Ki(app); in short: as §2
[10] = Apparent permeability from apical to basolateral side in human Caco2 cells; format: ADME, cell-based; details: Caco-2, read-out: permeability; in short: as §3
[11] = Inhibition of HCV 3a NS3/4A protease; design: species or system Hepatitis C virus subtype 3a; details: read-out: Ki(app); in short: as §2
Hepatitis C virus [12] = experiment: Antiviral activity against HCV 1b infected in Huh7 cells assessed as inhibition of viral replication after 72 hrs by RT-PCR; format: functional, organism-based, Hepacivirus hominis; details: genotype 1b, Huh-7, 72 h; in short: as §4
[13] = Clearance in Sprague-Dawley rat liver microsomes; format: ADME, Microsome; details: read-out: QH; in short: as §1
[14] = Inhibition of HCV 6a NS3/4A protease; design: species or system Hepatitis C virus subtype 6a; details: read-out: Ki(app); in short: as §2

Chain of Neutrophil elastase (P08246 whole entry): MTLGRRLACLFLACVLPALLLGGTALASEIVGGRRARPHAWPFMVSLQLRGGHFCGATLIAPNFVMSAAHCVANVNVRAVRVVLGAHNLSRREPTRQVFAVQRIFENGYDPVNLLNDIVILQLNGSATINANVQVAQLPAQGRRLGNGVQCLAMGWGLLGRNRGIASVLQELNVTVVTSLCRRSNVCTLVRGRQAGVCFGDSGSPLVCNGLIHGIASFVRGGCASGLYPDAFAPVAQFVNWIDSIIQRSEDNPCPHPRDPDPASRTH

| Structure (SMILES) | IC50 (Neutrophil elastase) | hepatic extraction ratio [1] | Ki [2] | Ki (Hepatitis C virus [3]) | Papp B→A [4] | Ki [5] | CC50 (Huh-7) | Ki [6] | Ki [7] | EC50 (Hepatitis C virus [8]) | IC50 (Cathepsin B) | Ki [9] | Papp A→B [10] | Ki [11] | EC50 (Hepatitis C virus [12]) | hepatic extraction ratio [13] | Ki [14] |
| --- | --- | --- | --- | --- | --- | --- | --- | --- | --- | --- | --- | --- | --- | --- | --- | --- | --- |
| CCC[C@H](NC(=O)[C@@H]1[C@H]2CCC[C@H]2CN1C(=O)[C@@H](NC(=O)[C@@H](NC(=O)c1cnccn1)C1CCCCC1)C(C)(C)C)C(=O)C(=O)NC1CC1 | 0.68 µM | 0.64 | 0.015 µM | 0.0044 µM | 230 nm/s | 0.05 µM | 37 µM | 0.11 µM | 0.0032 µM | 0.7 µM | 2.3 µM | 0.073 µM | 41 nm/s | 0.16 µM | 0.54 µM | 0.41 | 0.0045 µM |
| CC(C)(C)NC(=O)N[C@H](C(=O)N1C[C@H]2[C@@H]([C@H]1C(=O)NC(CC1CCC1)C(=O)C(N)=O)C2(C)C)C(C)(C)C (stereo partly specified) [BOCEPREVIR] | 17 µM |  | 0.0073 µM | 0.002 µM | 230 nm/s | 0.0086 µM | > 70 µM | 0.018 µM | 0.0011 µM | 0.55 µM | 6.2 µM | 0.028 µM | 6 nm/s | 0.023 µM |  |  | 0.0023 µM |
